Among the data in PubChem BioAssay AID652011 (Sanford-Burnham Center for Chemical Genomics, 2013) are inhibition values, retold here.

Where “and” joins values, the source holds several entries; their conditions need not be identical. Equal values may be shown once.

Sequence of Endothelial PAS domain-containing protein 1 (Homo sapiens) (Q99814 whole entry, looked up, the tested form may be a part): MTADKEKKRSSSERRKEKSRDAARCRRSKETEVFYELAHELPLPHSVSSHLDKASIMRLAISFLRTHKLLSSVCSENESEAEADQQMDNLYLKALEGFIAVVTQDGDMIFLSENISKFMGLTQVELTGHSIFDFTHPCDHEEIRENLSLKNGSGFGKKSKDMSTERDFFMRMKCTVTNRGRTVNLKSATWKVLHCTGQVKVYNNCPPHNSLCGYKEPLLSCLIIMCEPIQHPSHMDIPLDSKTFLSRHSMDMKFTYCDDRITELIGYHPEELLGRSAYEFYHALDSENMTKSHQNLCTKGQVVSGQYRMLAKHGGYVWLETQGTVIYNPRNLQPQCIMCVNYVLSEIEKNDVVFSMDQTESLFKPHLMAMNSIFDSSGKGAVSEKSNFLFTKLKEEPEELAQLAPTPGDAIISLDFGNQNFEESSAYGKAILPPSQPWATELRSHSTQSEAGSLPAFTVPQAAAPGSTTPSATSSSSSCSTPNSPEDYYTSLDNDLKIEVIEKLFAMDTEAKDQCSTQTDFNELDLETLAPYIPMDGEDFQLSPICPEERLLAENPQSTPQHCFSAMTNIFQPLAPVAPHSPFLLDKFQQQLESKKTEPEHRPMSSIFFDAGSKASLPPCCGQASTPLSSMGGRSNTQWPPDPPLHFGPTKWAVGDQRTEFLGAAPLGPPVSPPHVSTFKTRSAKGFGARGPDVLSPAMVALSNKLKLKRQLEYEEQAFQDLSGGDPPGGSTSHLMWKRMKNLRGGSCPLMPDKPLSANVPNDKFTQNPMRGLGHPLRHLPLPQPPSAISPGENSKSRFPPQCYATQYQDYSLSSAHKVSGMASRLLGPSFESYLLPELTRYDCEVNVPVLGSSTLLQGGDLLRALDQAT

In this assay the target is Endothelial PAS domain-containing protein 1 (Homo sapiens) (UniProt Q99814). Description: HIF reporter inhibition across pancreatic and renal lines – cell-based, luminescence, MIAPaCa-2, 786-0, panel, SAR follow-up (AID 652011). Particulars: MIAPaCa-2/PANC HIF reporter, luciferase luminescence, desferoxamine, overnight, HIF2a PANC, run 2; at 99 µM (top of the series). Put shortly: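 Reagent: Desferoxamine added before compound | Doses: Compounds from 10 mM and 0.3125 mM stocks, 1% DMSO final | Times: Overnight seeding and compound exposure, 37 °C, 5% CO2, 10-min detection | Measured by: One-Glo luciferase luminescence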
One may read the inhibition as the drop in the measured response relative to a control, in per cent. `CCc1ccc(-c2noc(CCC(=O)NC(C)CC)n2)cc1` (stereo not given): the inhibition was -30.6%. In the case of `CNC(=O)CCc1nc(-c2ccc(C(C)C)cc2)no1`, the inhibition was found to be 8.04%. To `CCOc1ccccc1NC(=O)CCc1nc(-c2ccc(C(C)(C)C)cc2)no1` belongs 112%; to `CC(C)(C)c1ccc(-c2noc(CCC(=O)Nc3ccccc3)n2)cc1`, 128%; to `CC(C)CNC(=O)CCc1nc(-c2ccc(C(C)(C)C)cc2)no1`, 65.5%. As for `CC(C)(C)NC(=O)CCc1nc(-c2ccc(C(C)(C)C)cc2)no1`, the inhibition is 102%.

As to `CC(C)(C)c1ccc(-c2noc(CCC(=O)NC3CC3)n2)cc1`, the inhibition was 50%. On to `CC(C)c1ccc(-c2noc(CCC(=O)NC3CC3)n2)cc1`, for which the inhibition was found to be 26.7%.

For the molecule `CNC(=O)CCc1nc(-c2ccccc2)no1`, the inhibition is -73.5% and 30.8%. The figure for `CC(C)(C)c1ccc(-c2noc(CCC(N)=O)n2)cc1` is 124% and 92.8%.
